Compounds with a hit are over-represented: about 3.1% of the library has one in this group of screens.
KCNQ1 act – potentiators or activators of KCNQ1 channel, primary screen, cell-based, thallium flux, high-throughput. AID 2648, 2010. CHO-K1 KCNQ1, thallium flux FluxOR fluorescence; active compounds read high. Potassium voltage-gated channel subfamily KQT member 1 (Homo sapiens), P51787. 0.35% of 310,000 active. B-score at 10 µM;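 active = fluorescence ratio B-score, a plate-corrected score, at least three library SD, with initial intensity B-score within 5 SD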
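Assay system: stable KCNQ1 CHO-K1 line; medium: assay buffer, equal DMSO in all wells; timing: 90 min dye loading and 20 min compound exposure, both at room temperature; technique: kinetic FluxOR thallium fluorescence, 10-s 1-Hz baseline, 110-s post-stimulus read; read-out basis: B score of baseline-normalized fluorescence ratio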
hERG protect – hERG rescue from dofetilide block, primary screen, cell-based, CHO-hERG, FluxOR thallium flux, dofetilide IC70. AID 1511, 2009. dofetilide IC70 present. Voltage-gated inwardly rectifying potassium channel KCNH2 (Homo sapiens), Q12809. activation (rescue from dofetilide block), less the hit threshold, % at 10 µM. 0.51% of 310,000 active;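 active = activation above the mean of controls blocked by dofetilide plus 5 SD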;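 note: thallium influx through hERG after potassium depolarization seen as dye fluorescence rise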
Target sequence (Q12809 whole entry, looked up): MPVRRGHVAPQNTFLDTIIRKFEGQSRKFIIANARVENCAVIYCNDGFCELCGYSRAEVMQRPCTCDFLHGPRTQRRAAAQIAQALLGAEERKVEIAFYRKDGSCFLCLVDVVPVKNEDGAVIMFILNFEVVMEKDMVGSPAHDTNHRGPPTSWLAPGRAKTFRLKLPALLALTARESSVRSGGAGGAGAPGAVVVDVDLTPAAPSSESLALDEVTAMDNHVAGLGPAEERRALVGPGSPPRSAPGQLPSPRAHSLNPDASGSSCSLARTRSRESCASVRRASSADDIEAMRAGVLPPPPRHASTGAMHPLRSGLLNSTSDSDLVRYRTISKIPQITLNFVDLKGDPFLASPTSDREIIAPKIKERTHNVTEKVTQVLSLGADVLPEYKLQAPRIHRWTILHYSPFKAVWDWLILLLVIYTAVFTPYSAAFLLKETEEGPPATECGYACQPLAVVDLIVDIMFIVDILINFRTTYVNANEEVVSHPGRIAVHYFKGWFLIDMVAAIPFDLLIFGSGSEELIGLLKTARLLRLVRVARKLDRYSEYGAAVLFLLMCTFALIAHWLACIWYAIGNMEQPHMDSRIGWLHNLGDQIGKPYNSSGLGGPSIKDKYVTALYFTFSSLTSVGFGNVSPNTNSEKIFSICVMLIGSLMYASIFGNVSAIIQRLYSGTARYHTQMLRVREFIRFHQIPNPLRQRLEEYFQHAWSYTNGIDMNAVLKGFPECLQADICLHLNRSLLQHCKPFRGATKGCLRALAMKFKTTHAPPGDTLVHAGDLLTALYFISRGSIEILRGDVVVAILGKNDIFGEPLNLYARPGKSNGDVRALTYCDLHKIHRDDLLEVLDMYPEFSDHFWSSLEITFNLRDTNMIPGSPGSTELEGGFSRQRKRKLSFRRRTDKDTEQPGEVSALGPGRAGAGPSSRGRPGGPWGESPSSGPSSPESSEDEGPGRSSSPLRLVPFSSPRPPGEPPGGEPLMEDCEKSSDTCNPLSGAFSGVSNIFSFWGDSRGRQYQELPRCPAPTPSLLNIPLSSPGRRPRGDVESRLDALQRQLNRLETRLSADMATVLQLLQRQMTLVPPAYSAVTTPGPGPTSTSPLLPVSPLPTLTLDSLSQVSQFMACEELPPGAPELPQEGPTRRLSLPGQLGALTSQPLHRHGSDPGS
KCNQ1 block – inhibitors of human KCNQ1 channel, primary screen, cell-based, thallium flux, high-throughput. AID 2642, 2010. CHO-K1 KCNQ1, FluxOR thallium flux fluorescence; active compounds read high. Potassium voltage-gated channel subfamily KQT member 1 (Homo sapiens), P51787. 1.3% of 310,000 active. B-score at 10 µM;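 active = compounds whose thallium flux B-score, printed positive for inhibition, exceeds three library SD while starting fluorescence stays within three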;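 note: channel opened by potassium depolarization with thallium stimulus after 20 min compound exposure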
KCNK9 block – KCNK9 potassium channel inhibitors, primary screen, HEK293 cells, thallium flux. Potassium channel subfamily K member 9 (Homo sapiens), Q9NPC2. FluxOR thallium flux fluorescence; active compounds read low. B-score at 10 µM. 1.2% of 310,000 active;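 active = ratio B-score over 3 SD below the library mean, with starting fluorescence within 5 SD of its mean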;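 note: negative B-score means less thallium flux so channel inhibition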
KCNK3 block – human KCNK3 channel inhibitors, primary screen, CHO cells, FluxOR thallium flux, B-score. FluxOR fluorescence; active compounds read low. B-score at 10 µM. 0.84% of 340,000 active. Potassium channel subfamily K member 3 (Homo sapiens), O14649. AID 602410, 2012;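 active = B-score under library mean minus 4 SD, starting fluorescence ratio at most library mean plus 5 SD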;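 note: more negative B-score means stronger inhibition of thallium flux through KCNK3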
KCNQ1 inh valid – KCNQ1 potassium channel inhibitors, confirmation, cell-based, Tl flux, duplicate; shares compounds with KCNQ1 block; KCNQ1 cell line, FluxOR thallium flux fluorescence; inhibition, % at 10 µM; 93% of 1,600 active; AID 588353, 2011;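 active = primary screen active, with duplicate mean exceeding buffer control mean plus 3 SD of buffer wells, cut at about 28% in these data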;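 note: 0% = buffer control ratio and 100% = XE991 inhibitor control ratio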
CHO KCNQ1 ctr – thallium flux effects in parental CHO cells, counter-screen for KCNQ1 inhibitor project, cell-based, Tl flux | shares compounds with KCNQ1 block | parental CHO-K1, FluxOR thallium flux fluorescence ratio; active compounds read low; zero means no signal rise above baseline | fluorescence ratio (Tl flux) at 10 µM | 21% of 1,600 active;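 active = mean of duplicate thallium-flux fluorescence ratios in parental host cells more than 5 SD below the buffer control mean, cut at about 0.38 in these data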;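 note: ratio is peak minus minimum fluorescence divided by baseline fluorescence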
KCNQ1 APC inh – KCNQ1 channel inhibitors, confirmation, orthogonal assay, cell-based, automated electrophysiology; shares compounds with KCNQ1 block; KCNQ1-CHO cells, automated patch clamp current; calls only at 10 µM; 20% of 490 active; AID 624120, 2012;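 active = KCNQ1 current drop exceeding 3 SD of negative control wells, seen in both duplicate runs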;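 note: steady state current during a 2 s step from -80 to +40 mV; negative values mean current inhibition and positive values mean potentiation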
KCNQ2 inh – KCNQ2 channel inhibition, selectivity assay for KCNQ1 inhibitor project, cell-based; shares compounds with KCNQ1 block; 71% of 1,600 active; KCNQ2 cells, FluxOR thallium flux fluorescence; inhibition, % at 10 µM;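 active = mean percent inhibition of the KCNQ2 thallium signal more than 5 SD above the buffer-only control wells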;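 note: KCNQ2 expressed in CHO cells; 0% = buffer control wells and 100% = XE-991 inhibitor control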
KCNQ1-KCNE1 inh – KCNQ1/KCNE1 channel inhibition, selectivity assay for KCNQ1 inhibitor project, CHO-K1 cells, thallium flux, FluxOR | shares compounds with KCNQ1 block | FluxOR thallium flux fluorescence | inhibition, % at 10 µM | 77% of 1,600 active | AID 652147, 2013;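 active = mean percent inhibition of duplicate wells above the buffer-only control mean plus 3 SD of those controls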;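 note: 0% = buffer only wells and 100% = XE-991 inhibitor control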
The depositor's hits bear a star; i = inactive; x = no result shown; + = active, no number.

SMILES	KCNQ1 act	hERG protect	KCNQ1 block	KCNK9 block	KCNK3 block	KCNQ1 inh valid	CHO KCNQ1 ctr	KCNQ2 inh	KCNQ1-KCNE1 inh	others
CCOC(=O)c1c(NC(=O)Cn2nnc3ccccc32)sc2c1CCC(C)C2 (centres undefined)	i	-5	i	i	i	x	x	x	x
COc1ccccc1NC(=O)N(Cc1ccccc1)c1ccccn1	i	-7	7*	i	i	95*	0.42	85%*	102%*	KCNQ1 APC inh=i
COc1ccccc1CNC(=O)CCNC(=O)C1CCN(S(=O)(=O)c2ccccc2)CC1	i	-11	i	i	i	x	x	x	x
CCOC(=O)c1sc(NC(=O)Nc2ccccc2Cl)cc1C	i	-11	i	i	i	x	x	x	x
CCOC(=O)C(C)On1c(-c2cccc(Cl)c2)nc2ccc([N+](=O)[O-])cc21 (centres undefined)	i	-29	15*	i	i	154*	0.34*	131%*	+
C/C(O)=c1/ccc2cccc3nc(C)nc1c23	i	-28	8*	i	i	117*	0.25*	i	i
COc1ccc(-c2csc3ncnc(N4CCN(c5cccc(OC)c5)CC4)c23)cc1	i	-10	10*	i	i	134*	0.41	114%*	119%*	KCNQ1 APC inh=i
CCc1cc(C(c2ccc(F)cc2)N2CCOCC2)c(NC(=O)c2ccccc2)s1 (centres undefined)	i	-7	10*	i	i	100*	0.37*	99%*	154%*
COc1ccc(CCN2C(=O)c3[nH]nc(-c4ccccc4O)c3C2c2cccc(Cl)c2)cc1 (centres undefined)	i	-4	9*	i	i	109*	0.46	90%*	140%*	KCNQ1 APC inh=+
O=C(NCc1ccon1)C1CCC(=O)N(CCc2cccc(F)c2)C1 (centres undefined)	i	-4	i	i	i	x	x	x	x
OCCNc1nc(Nc2ccc(Br)cc2)nc2ccccc12	i	-8	15*	i	x	0	0.46	78%*	i
Cc1nc(C)n(CC(O)COc2ccc3ccccc3c2)n1 (centres undefined)	i	-15	i	i	i	x	x	x	x
Cc1nc(N2CCC(C)CC2)c2c(C)c(C(=O)Nc3ccc4c(c3)OCCO4)sc2n1	i	-10	8*	i	i	112*	0.42	120%*	92%*	KCNQ1 APC inh=i
Cn1c(=O)c(N)c2c3c(c(Br)ccc31)C(=O)c1ccccc1-2	i	-34	21*	i	i	+	0.029*	i	i
O=C(NCCN1CCOCC1)C(=O)NCC1OCCCN1S(=O)(=O)c1cc(F)ccc1F (centres undefined)	i	-7	i	i	i	x	x	x	x
O=C1OCCN1C(=O)[C@H]1[C@H](c2ccc([N+](=O)[O-])cc2)C(c2ccc(F)cc2)=NN1c1ccc(Br)cc1	x	x	x	x	i	x	x	x	x
CC(C)Sc1nsc2nc(=O)c(/C=C3\C=Nc4ccccc43)c(N)n12	i	-6	i	i	i	x	x	x	x
Cc1ccc(OCc2cc(C(=O)N3CCC(Oc4cccnc4)CC3)no2)cc1C	i	-13	7*	i	i	114*	0.42	83%*	52%*	KCNQ1 APC inh=i
CCCSc1nc(N)nc2c1ncn2C1OC(CO)C(O)C1O (centres undefined)	x	x	x	x	i	x	x	x	x
O=C1CC(c2ccccc2)c2cccc(F)c21 (centres undefined)	i	-8	i	i	i	x	x	x	x
CCCCCNC(=O)c1cccc(S(=O)(=O)N2CC3(C)CC2CC(C)(C)C3)c1 (centres undefined)	i	-13	7*	i	i	86*	0.5	i	88%*
O=S(=O)(NCCC1=CCCCC1)c1ccc(OC(F)(F)F)cc1	i	-6	6*	i	i	56*	0.43	68%*	58%*
Nc1nc(SCc2ccc(Cl)cc2Cl)n[nH]1	i	-8	i	i	i	x	x	x	x
Cc1cc(/C=C2/SC(=S)N(c3ccc([N+](=O)[O-])cc3)C2=O)c(C)n1-c1cccnc1	i	-9	16*	i	i	124*	0.47	75%*	102%*	KCNQ1 APC inh=i
CCOc1ncnc2c1oc1nc(CC(C)C)c3c(c12)CC(C)(C)OC3	i	-15	i	i	i	x	x	x	x
SMILES	KCNQ1 act	hERG protect	KCNQ1 block	KCNK9 block	KCNK3 block	KCNQ1 inh valid	CHO KCNQ1 ctr	KCNQ2 inh	KCNQ1-KCNE1 inh	others
COc1ccc(-c2csc3ncnc(N4CCN(S(=O)(=O)c5cccs5)CC4)c23)cc1	i	-21	8*	i	i	84*	0.43	100%*	76%*
COc1ccc2oc(/C=C/N(C)C)c(C(=O)c3ccc(Cl)cc3)c2c1	i	-15	6*	i	i	114*	0.35*	139%*	145%*
CCSC(C)CC1C/C(=N/O)c2c(CC)noc2C1 (centres undefined)	i	-4	i	i	i	x	x	x	x
O=C(Nc1ccc(F)cc1)C(NC1CCCCC1)c1ccccc1 (centres undefined)	i	-5	7*	i	i	76*	0.48	65%*	105%*
S=C(NCc1ccc(Cl)c(Cl)c1)NCc1ccco1	i	-12	6*	i	i	70*	0.49	i	104%*
CCC(C(=O)OC)n1cnc2scc(-c3ccc(C)c(C)c3)c2c1=O (centres undefined)	i	-6	7*	i	i	52*	0.42	61%*	i
Cc1ccc(NC(=O)CN(C)C(=O)Cc2c[nH]c3ccccc23)cc1	x	x	x	x	i	x	x	x	x
S=C(NCC1CCCCC1)Nc1ccc(Oc2ccccc2)cc1	i	-10	9*	i	i	81*	0.53	65%*	i
